Assay results reported in ChEMBL document CHEMBL1165950, “Design and synthesis of new potent anticancer pyrazoles with high FLT3 kinase inhibitory selectivity” (Bioorg Med Chem, 2010).

What was measured:
Assay type in all cases: functional
SNB-75 [1] = assay: Cytotoxicity against human SNB75 cells assessed as cell growth at 100 nM after 48 hrs by sulforhodamine B assay; conditions: SNB-75, 48 h, read-out: Activity
DU-145 = assay: Cytotoxicity against human DU145 cells assessed as cell growth at 10 uM; conditions: read-out: Activity
How it was run: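 Single-dose NCI-60 screen at 10 µM. Cells were grown in RPMI 1640 with 5% FBS and 2 mM L-glutamine, then treated for 48 h at 37 °C. Protein was measured by SRB staining with absorbance at 515 nm. Percentage growth was recorded, and inhibition percentage was calculated as 100 minus growth percentage.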

NCI-H226 = assay: Cytotoxicity against human NCI-H226 cells assessed as cell growth at 10 uM; conditions: read-out: Activity
How it was run: (§1)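 NCI-60 screen: cells grown in RPMI 1640 with 5% FBS and 2 mM L-glutamine, plated at 5000–40,000 cells/well according to doubling time, and preincubated 24 h at 37 °C, 5% CO2. The single 10 µM dose (DMSO stock) was added, then incubated 48 h. Cells were TCA-fixed and stained with 0.4% SRB, read at 515 nm, and growth % calculated against time-zero and control plates.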

NCI-H460 = assay: Cytotoxicity against human NCI-H460 cells assessed as cell growth at 10 uM; conditions: read-out: Activity; how it was run: as §1
Malme-3M = assay: Cytotoxicity against human MALME-3M cells assessed as cell growth at 0.001 uM after 48 hrs by sulforhodamine B assay; conditions: read-out: Activity
KM12 = assay: Growth inhibition of human KM12 cells after 48 hrs by sulforhodamine B assay; conditions: KM12, 48 h
How it was run: (§2)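 NCI 60-cell screen, five-dose mode. Cells grown in RPMI 1640 with 5% FBS and 2 mM L-glutamine and plated at 5000-40,000 cells/well according to doubling time. After 24 h preincubation, a Tz plate was TCA-fixed. Five concentrations (10-fold or 1/2 log dilutions) were applied for 48 h at 37 °C. SRB staining read at 515 nm. IC50 taken from [(Ti-Tz)/(C-Tz)]×100 = 50.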

PC-3 = assay: Growth inhibition of human PC3 cells after 48 hrs by sulforhodamine B assay; conditions: PC-3, 48 h; how it was run: as §2
SNB-75 [2] = assay: Cytotoxicity against human SNB75 cells assessed as cell growth at 0.001 uM after 48 hrs by sulforhodamine B assay; conditions: SNB-75, 48 h, read-out: Activity
SK-MEL-5 = assay: Cytotoxicity against human SK-MEL-5 cells assessed as cell growth at 0.001 uM after 48 hrs by sulforhodamine B assay; conditions: SK-MEL-5, 48 h, read-out: Activity
[3] = Cytotoxicity against human Hs 578T cells assessed as cell growth at 100 nM after 48 hrs by sulforhodamine B assay; conditions: read-out: Activity
CCRF-CEM = assay: Cytotoxicity against human CCRF-CEM cells assessed as cell growth at 1 uM after 48 hrs by sulforhodamine B assay; conditions: read-out: Activity
How it was run: (§3)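 NCI-60 five-dose screen. Cells were grown in RPMI 1640 with 5% FBS and 2 mM L-glutamine, plated at 5000–40,000 cells/well and preincubated for 24 h. Time-zero plates were TCA-fixed. DMSO-solubilized drug was added at five concentrations (10-fold or ½-log serial dilutions) for 48 h at 37 °C, 5% CO2. Cells were TCA-fixed, stained with 0.4% SRB and read at 515 nm. Percent growth used time-zero, control and test absorbances.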

[4] = Cytotoxicity against human RPMI8266 cells assessed as cell growth at 1 uM after 48 hrs by sulforhodamine B assay; conditions: read-out: Activity
HOP-62 = assay: Cytotoxicity against human HOP62 cells assessed as cell growth at 10 uM after 48 hrs by sulforhodamine B assay; conditions: HOP-62, 48 h, read-out: Activity
HOP-92 = assay: Cytotoxicity against human HOP92 cells assessed as cell growth at 0.001 uM after 48 hrs by sulforhodamine B assay; conditions: HOP-92, 48 h, read-out: Activity
HL-60(TB) [5] = assay: Cytotoxicity against human HL-60(TB) cells assessed as cell growth at 1 uM after 48 hrs by sulforhodamine B assay; conditions: HL-60, 48 h, read-out: Activity
How it was run: (§4)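 NCI 60-cell panel. Cells are grown in RPMI 1640 with 5% FBS and 2 mM L-glutamine, seeded at 5000–40,000 cells/well according to doubling time, and preincubated 24 h. Time-zero plates are TCA-fixed. Compound from DMSO stock is given at five 10-fold or 1/2-log concentrations for 48 h at 37 °C, 5% CO2. Suspension cells are fixed with 80% TCA (final 16%) and SRB-stained, with absorbance at 515 nm. Percent growth is derived from Tz, control and test readings.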

HL-60(TB) [6] = assay: Cytotoxicity against human HL-60(TB) cells assessed as cell growth at 0.001 uM after 48 hrs by sulforhodamine B assay; conditions: HL-60, 48 h, read-out: Activity; how it was run: as §4
SK-MEL-2 = assay: Cytotoxicity against human SK-MEL-2 cells assessed as cell growth at 0.001 uM after 48 hrs by sulforhodamine B assay; conditions: SK-MEL-2, 48 h, read-out: Activity
TK-10 = assay: Cytotoxicity against human TK10 cells assessed as cell growth at 10 uM after 48 hrs by sulforhodamine B assay; conditions: TK-10, 48 h, read-out: Activity
IGROV-1 [7] = assay: Cytotoxicity against human IGROV1 cells assessed as cell growth at 10 uM after 48 hrs by sulforhodamine B assay; conditions: IGROV-1, 48 h, read-out: Activity
BT-549 = assay: Cytotoxicity against human BT549 cells assessed as cell growth at 100 nM after 48 hrs by sulforhodamine B assay; conditions: BT-549, 48 h, read-out: Activity; how it was run: as §3
IGROV-1 [8] = assay: Cytotoxicity against human IGROV1 cells assessed as cell growth at 1 uM after 48 hrs by sulforhodamine B assay; conditions: IGROV-1, 48 h, read-out: Activity
OVCAR-3 = assay: Cytotoxicity against human OVCAR-3 cells assessed as cell growth at 0.01 uM after 48 hrs by sulforhodamine B assay; conditions: OVCAR-3, 48 h, read-out: Activity
HL-60(TB) [9] = assay: Cytotoxicity against human HL-60(TB) cells assessed as cell growth at 10 uM after 48 hrs by sulforhodamine B assay; conditions: HL-60, 48 h, read-out: Activity; how it was run: as §4
CAKI-1 = assay: Cytotoxicity against human Caki1 cells assessed as cell growth at 0.01 uM after 48 hrs by sulforhodamine B assay; conditions: CAKI-1, 48 h, read-out: Activity
MDA-MB-468 = assay: Cytotoxicity against human MDA-MB-468 cells assessed as cell growth at 10 uM; conditions: read-out: Activity; how it was run: as §1
T47D = assay: Cytotoxicity against human T47D cells assessed as cell growth at 100 nM after 48 hrs by sulforhodamine B assay; conditions: read-out: Activity
NCI/ADR-RES = assay: Cytotoxicity against human NCI/ADR-RES cells assessed as cell growth at 1 uM after 48 hrs by sulforhodamine B assay; conditions: read-out: Activity
SF-295 = assay: Cytotoxicity against human SF295 cells assessed as cell growth at 0.01 uM after 48 hrs by sulforhodamine B assay; conditions: SF-295, 48 h, read-out: Activity
SK-MEL-28 = assay: Cytotoxicity against human SK-MEL-28 cells assessed as cell growth at 0.01 uM after 48 hrs by sulforhodamine B assay; conditions: SK-MEL-28, 48 h, read-out: Activity

**Q.** For `COc1cc(C)cc(-c2nn(CC#N)cc2-c2ccnc(-c3ccc(N(C)C)cc3)c2)c1`, which growth at 0.1 µM (SNB-75 [1]) is on record?
**A.** Its growth at 0.1 µM is -8%.

**Q.** What about the growth at 10 µM (DU-145) of the same compound?
**A.** Its growth at 10 µM is 2.87%.

**Q.** And the growth at 10 µM (NCI-H226)?
**A.** Its growth at 10 µM is 24.9%.

**Q.** And the growth at 10 µM (NCI-H460)?
**A.** Its growth at 10 µM is 2.65%.

**Q.** And the growth at 0.001 µM (Malme-3M)?
**A.** Its growth at 0.001 µM is 88%.

**Q.** And the GI50 (KM12)?
**A.** The GI50 was 310 nM.

**Q.** And the TGI (KM12)?
**A.** Its TGI is 1620 nM.

**Q.** And the CC50 (KM12; read-out: LC50 (the source's name))?
**A.** The CC50 was 25500 nM.

**Q.** What about the GI50 (PC-3) of the same compound?
**A.** Its GI50 is 363 nM.

**Q.** And the LC50 (concentration giving 50% net cell kill) (PC-3)?
**A.** The LC50 (concentration giving 50% net cell kill) was > 100000 nM.

**Q.** And the TGI (PC-3)?
**A.** The TGI was > 100000 nM.

**Q.** What about the growth at 0.001 µM (SNB-75 [2]) of the same compound?
**A.** Its growth at 0.001 µM is 95%.

**Q.** What about the growth at 0.001 µM (SK-MEL-5) of the same compound?
**A.** Its growth at 0.001 µM is 99%.

**Q.** And the growth at 0.1 µM [3]?
**A.** Its growth at 0.1 µM is -19%.

**Q.** What about the growth at 1 µM (CCRF-CEM) of the same compound?
**A.** The growth at 1 µM was 16%.

**Q.** And the growth at 1 µM [4]?
**A.** Its growth at 1 µM is 1%.

**Q.** And the growth at 10 µM (HOP-62)?
**A.** Its growth at 10 µM is -13%.

**Q.** And the growth at 0.001 µM (HOP-92)?
**A.** The growth at 0.001 µM was 102%.

**Q.** What about the growth at 1 µM (HL-60(TB) [5]) of the same compound?
**A.** Its growth at 1 µM is -1%.

**Q.** What about the growth at 0.001 µM (HL-60(TB) [6]) of the same compound?
**A.** Its growth at 0.001 µM is 97%.

**Q.** What about the growth at 0.001 µM (SK-MEL-2) of the same compound?
**A.** Its growth at 0.001 µM is 117%.

**Q.** And the growth at 10 µM (TK-10)?
**A.** Its growth at 10 µM is -3%.

**Q.** And the growth at 10 µM (IGROV-1 [7])?
**A.** Its growth at 10 µM is -6%.

**Q.** And the growth at 0.1 µM (BT-549)?
**A.** Its growth at 0.1 µM is 66%.

**Q.** And the growth at 1 µM (IGROV-1 [8])?
**A.** The growth at 1 µM was 5%.

**Q.** What about the growth at 0.01 µM (OVCAR-3) of the same compound?
**A.** The growth at 0.01 µM was 95%.

**Q.** What about the growth at 10 µM (HL-60(TB) [9]) of the same compound?
**A.** Its growth at 10 µM is -27%.

**Q.** And the growth at 0.01 µM (CAKI-1)?
**A.** The growth at 0.01 µM was 92%.

**Q.** What about the growth at 10 µM (MDA-MB-468) of the same compound?
**A.** The growth at 10 µM was -48.4%.

**Q.** And the growth at 0.1 µM (T47D)?
**A.** The growth at 0.1 µM was 24%.

**Q.** What about the growth at 1 µM (NCI/ADR-RES) of the same compound?
**A.** Its growth at 1 µM is -5%.

**Q.** What about the growth at 0.01 µM (SF-295) of the same compound?
**A.** The growth at 0.01 µM was 94%.

**Q.** And the growth at 0.01 µM (SK-MEL-28)?
**A.** The growth at 0.01 µM was 102%.
